From ChEMBL document CHEMBL2010713, “Structure-activity relationship of a new series of reversible dual monoacylglycerol lipase/fatty acid amide hydrolase inhibitors” (J Med Chem, 2012) come the findings set out here.

In assay [1] the target is T1, Monoglyceride lipase (Homo sapiens) (UniProt Q99685).
T1 sequence (whole entry): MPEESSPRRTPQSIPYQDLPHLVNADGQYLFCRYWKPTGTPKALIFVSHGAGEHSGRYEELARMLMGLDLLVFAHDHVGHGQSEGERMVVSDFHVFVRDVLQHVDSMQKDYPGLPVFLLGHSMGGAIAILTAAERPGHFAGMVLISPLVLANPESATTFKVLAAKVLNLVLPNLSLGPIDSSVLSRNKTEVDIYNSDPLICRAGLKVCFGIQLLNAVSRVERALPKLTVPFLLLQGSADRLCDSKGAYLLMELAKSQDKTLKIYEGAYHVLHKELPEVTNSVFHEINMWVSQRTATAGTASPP
Kind of assay: Inhibition of human recombinant his-tagged MAGL expressed in Escherichia coli assessed as hydrolysis of 4-nitrophenyl acetate at 10 uM after 20 mins by microplate reader.

Assay [2] deals with Monoglyceride lipase (Rattus norvegicus) (UniProt Q8R431). Kind of assay: Inhibition of rat brain cytosolic MAGL assessed as [3H]-2-oleoylglycerol hydrolysis at 100 uM after 10 mins by liquid scintillation spectroscopy. Particulars: Cytosol.
Assay [3] has the same target. The experiment in a line: Inhibition of rat brain cytosolic MAGL assessed as [3H]-2-oleoylglycerol hydrolysis after 10 mins by liquid scintillation spectroscopy.
Assay [4] addresses Fatty-acid amide hydrolase 1 (Rattus norvegicus) (UniProt P97612). The experiment in a line: Inhibition of rat brain membrane FAAH assessed as [3H]-anandamide hydrolysis after 10 mins by liquid scintillation spectroscopy.
Assay [5] has as its target T2, Monoglyceride lipase (Homo sapiens, UniProt Q99685).
T2 sequence (Q99685 whole entry): T1 sequence (whole entry)
The experiment in a line: Inhibition of human recombinant his-tagged MAGL expressed in Escherichia coli assessed as hydrolysis of 4-nitrophenyl acetate after 20 mins by microplate reader.

Assay [6] has as its target T3, Fatty-acid amide hydrolase 1 (Rattus norvegicus) (UniProt P97612).
T3 sequence (whole entry): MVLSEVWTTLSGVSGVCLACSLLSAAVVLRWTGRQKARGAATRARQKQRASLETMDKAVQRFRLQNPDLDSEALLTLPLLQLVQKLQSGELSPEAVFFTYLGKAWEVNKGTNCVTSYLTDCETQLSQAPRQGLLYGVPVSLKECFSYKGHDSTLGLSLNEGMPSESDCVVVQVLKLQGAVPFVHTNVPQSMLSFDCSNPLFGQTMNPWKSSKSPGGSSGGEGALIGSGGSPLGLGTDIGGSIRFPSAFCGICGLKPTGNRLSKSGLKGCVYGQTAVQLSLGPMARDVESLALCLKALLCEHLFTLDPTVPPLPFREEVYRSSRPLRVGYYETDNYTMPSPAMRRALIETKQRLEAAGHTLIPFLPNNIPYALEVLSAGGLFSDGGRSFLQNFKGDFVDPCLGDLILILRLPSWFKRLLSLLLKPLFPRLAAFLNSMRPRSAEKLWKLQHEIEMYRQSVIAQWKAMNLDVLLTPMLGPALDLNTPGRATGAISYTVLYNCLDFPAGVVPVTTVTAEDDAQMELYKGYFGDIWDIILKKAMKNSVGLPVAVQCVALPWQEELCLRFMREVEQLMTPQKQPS
Kind of assay: Inhibition of rat brain membrane FAAH assessed as [3H]-anandamide hydrolysis at 100 uM after 10 mins by liquid scintillation spectroscopy. An outline of the steps:
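Membrane fraction of rat cerebella (100000g pellet resuspended in 50 mM sodium phosphate pH 8.0), diluted in 10 mM Tris-HCl, 1 mM EDTA, pH 7.2, for initial-rate conditions. [3H]-anandamide, ethanolamine-labelled, final 0.5 μM, with fatty acid-free BSA. Aqueous-phase tritium measured by liquid scintillation; blanks lacked enzyme; activity as percent of solvent-carrier control. Highest concentration 100 μM; 3–10 independent experiments.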

The target of assay [7] is T4, Monoglyceride lipase (Rattus norvegicus) (UniProt Q8R431).
T4 sequence (whole entry): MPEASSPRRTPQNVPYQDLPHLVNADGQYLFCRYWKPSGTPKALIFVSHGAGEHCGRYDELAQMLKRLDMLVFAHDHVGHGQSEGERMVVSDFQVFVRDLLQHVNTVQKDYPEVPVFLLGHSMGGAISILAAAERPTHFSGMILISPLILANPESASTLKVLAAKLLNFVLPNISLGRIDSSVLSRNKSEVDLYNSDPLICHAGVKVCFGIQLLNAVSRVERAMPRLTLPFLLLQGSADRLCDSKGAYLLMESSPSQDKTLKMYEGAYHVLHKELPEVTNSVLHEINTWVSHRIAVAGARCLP
Kind of assay: Irreversible inhibition of rat brain cytosolic MAGL assessed as […] at 0.1 to 1 uM preincubated for 60 mins by liquid scintillation.

For assay [8], the target named is T1, Monoglyceride lipase (Homo sapiens).
In assay [9] the target is T4, Monoglyceride lipase (Rattus norvegicus). Kind of assay: Irreversible inhibition of rat brain cytosolic MAGL assessed as […] at 3 to 10 uM preincubated for 60 mins by liquid scintillation.
The target is the same in assay [10]. The settings on record: 10 uM.
For assay [11] the target is unchanged. Particulars: 10 uM. This is another data set of the same source.
The target is the same in assay [12]. Particulars: 10 uM. The source holds these as a separate data set.
The target is the same in assay [13]. The settings on record: 10 uM. The source holds these as a separate data set.
Assay [14] has the same target. Kind of assay: Inhibition of rat brain cytosolic MAGL assessed as [3H]-2-arachidonoyl glycerol hydrolysis at 100 uM after 10 mins by liquid scintillation spectroscopy.
Assay [15] shares this target. The experiment in a line: Irreversible inhibition of rat brain cytosolic MAGL assessed as [3H]-2-arachidonoyl glycerol hydrolysis at 0.1 uM preincubated for 60 mins by liquid scintillation.
Assay [16] shares this target. The experiment in a line: Irreversible inhibition of rat brain cytosolic MAGL assessed as [3H]-anandamide hydrolysis at 3 uM preincubated for 60 mins followed by […] compound treated after dilution by liquid scintillation.
The target is the same in assay [17]. Kind of assay: Irreversible inhibition of rat brain cytosolic MAGL assessed as [3H]-2-arachidonoyl glycerol hydrolysis at 3 uM preincubated for 60 mins followed by […] compound treated after dilution by liquid scintillation.
Assay [18] addresses T2, Monoglyceride lipase. The experiment in a line: Non-competitive inhibition of human recombinant MAGL assessed as 7-hydroxycoumarin level using umbelliferyl arachidonate as substrate by luminescence spectrophotometer.
For assay [19], the target named is T4, Monoglyceride lipase (Rattus norvegicus). The experiment in a line: Irreversible inhibition of rat brain cytosolic MAGL assessed as [3H]-2-arachidonoyl glycerol hydrolysis at 3 uM preincubated for 60 mins measured after dilution by liquid scintillation.
The target is the same in assay [20]. The experiment in a line: Irreversible inhibition of rat brain cytosolic MAGL assessed as [3H]-anandamide hydrolysis at 3 uM preincubated for 60 mins measured after dilution by liquid scintillation.

Molecules are shown by their SMILES. Activity calls are given as the source filed them. No cut-off for these calls is given here.

By inhibition is commonly meant the relative decrease from the control value, in per cent. What is called IC50 is the point on the concentration scale where inhibition reaches its midpoint. Turning to `O=C(Cc1ccc(Cc2ccccc2)cc1)OC(CO)CO`, the inhibition is less than 10% in assay [1] and 49% in assay [2]. Besides, the IC50 was greater than 100 µM in assay [3] and 0.7 µM in [4].

As for `O=C(CCc1ccc(-c2ccccc2)cc1)OCC1CO1` (racemic), the IC50 in assay [5] was greater than 10 µM. In addition, the inhibition in assay [1] came out at 22%.

As to `O=C(CCCCc1ccc(-c2ccccc2)cc1)OCC1CO1` (racemic), the half-inhibitory concentration (IC50) in assay [5] was 6.6 µM; in assay [3] it was 2.6 µM; in [4] it was 4.6 µM. The Imax in assay [6] came out at 87%.

`O=C(/C=C/Cc1ccc(-c2ccccc2)cc1)OCC1CCCCO1` (racemic): the IC50 in [5] was greater than 10 µM. Moreover, the inhibition in assay [1] was 49%.

Regarding `O=C(CCCc1ccc(-c2ccccc2)cc1)OCC1CO1` (racemic), the IC50 in assay [5] was 1.8 µM. The Imax in assay [1] is 86%.

Turning to `O=C(OCC1CCCCO1)c1ccc(CCc2ccccc2)cc1` (racemic), in assay [1], the inhibition is less than 10%.

Regarding `O=C(CCCCCc1ccc(-c2ccccc2)cc1)OCC1CO1` (racemic), the inhibition result in [7] and in assay [9] was “inactive” each time. Besides, the Kic in [8] was determined as 8 µM. The IC50 in assay [5] is 4.1 µM. Also, the inhibition result in [10], in assay [11], in assay [12] and in assay [13] was “Active” in each case. Further, the Imax in assay [6] stood at 89%.

For the compound `O=C(CCCCCc1ccc(-c2ccccc2)cc1)OC[C@H]1CO1`, the IC50 in assay [5] is greater than 10 µM. In addition, the inhibition in assay [1] was 33%. Moreover, the Imax in assay [6] stood at 91%.

`O=C(Cc1ccc(-c2ccccc2)cc1)OCC1CCCCO1` (racemic): the half-inhibitory concentration (IC50) in assay [5] was greater than 10 µM. Besides, the inhibition in [1] was determined as 21%.

For `O=C(/C=C/c1ccc(-c2ccccc2)cc1)OCC1CO1` (racemic), the IC50 in [5] came out at 5.1 µM. For the same compound, the Imax in [14] was 73%.

`O=C(CCCc1ccc(Cc2ccccc2)cc1)OCC1CO1` (racemic): in assay [5], the IC50 is greater than 10 µM. In [1], the inhibition worked out at 29%.

`O=C(CCCc1ccc(Cc2ccccc2)cc1)OCC1CCCCO1` (racemic): in [5], the IC50 is greater than 10 µM. The inhibition in [1] worked out at 14%. For the same compound, in [14], the Imax amounted to 72%.

Take `O=C(CCc1ccc(Cc2ccccc2)cc1)OCC1CO1` (racemic): the inhibition in assay [1] is less than 10%. The Imax in assay [6] stood at 72%.

In the case of `O=C(CCCCCc1ccc(-c2ccccc2)cc1)OCC1CCCCO1` (racemic), the IC50 in [5] is greater than 10 µM. Also, the inhibition in [1] worked out at 33%.

`O=C(CCc1ccc(-c2ccccc2)cc1)OCC1CCCCO1` (racemic): in assay [5], the concentration for half-maximal inhibition (IC50) was determined as 1.6 µM. For the same compound, the Imax in [1] was found to be 67%.

For the compound `O=C(/C=C/c1ccc(-c2ccccc2)cc1)OCC1CCCCO1` (racemic), the IC50 in assay [5] was found to be 0.76 µM. Moreover, in assay [1], the Imax was 90%. Besides, in assay [14], the inhibition was 37%.

`O=C(CCCCCc1ccc(-c2ccccc2)cc1)OC[C@@H]1CO1`: the IC50 in assay [5] is greater than 10 µM. Also, in assay [1], the inhibition was found to be 45%. Moreover, the Imax is 92% in assay [6] and greater than 95% in [14].

As for `O=C(C/C=C/c1ccc(-c2ccccc2)cc1)OCC1CCCCO1` (racemic), the IC50 in [5] is greater than 10 µM. In addition, the inhibition in assay [1] is 12%.

As to `O=C(CCc1ccc(Cc2ccccc2)cc1)OCC1CCCCO1` (racemic), the inhibition in [1] is less than 10%.

For the compound `O=C(CCCCCc1ccc(-c2ccccc2)cc1)OC(CO)CO`, the IC50 in [5] worked out at 7.5 µM.

As to `O=C(CCCCc1ccc(-c2ccccc2)cc1)OCC1CCCCO1` (racemic), the IC50 in [5] was 12 µM.

With `O=C(Oc1ccc([N+](=O)[O-])cc1)N1CCC(C(O)(c2ccc3c(c2)OCO3)c2ccc3c(c2)OCO3)CC1`, in [15], the inhibition result was “Active”.

With `O=C(Cc1ccc(Cc2ccccc2)cc1)OCC1CCCCO1` (racemic), the inhibition in assay [1] was less than 10%; in [2], 25%. Also, in assay [14], the Imax was found to be 96%. The IC50 in [3] is greater than 100 µM; in assay [4], 6.8 µM.

On to `O=C(Cc1ccc(Cc2ccccc2)cc1)OC[C@@H]1CO1`, for which the inhibition in assay [1] is less than 10%.

On to `O=C(CCCc1ccc(-c2ccccc2)cc1)OCC1CCCCO1` (racemic), for which, in assay [5], the IC50 was greater than 10 µM. Further, the inhibition in assay [1] came to 34%.

For the compound `O=C(CCCCCCc1ccc(-c2ccccc2)cc1)OCC1CCCCO1` (racemic), the IC50 in assay [5] was greater than 10 µM. Moreover, the inhibition in assay [1] is 37%. Further, in assay [14], the Imax came out at 83%.

With `CCCCC/C=C\C/C=C\C/C=C\C/C=C\CCCC(=O)OCC1CCCCO1` (stereo not given), the IC50 in assay [3] was found to be 5.6 µM.

As for `O=C(OCC1CO1)c1ccc(CCc2ccccc2)cc1` (racemic), the inhibition in [1] was less than 10%.

On to `O=C(Cc1ccc(-c2ccccc2)cc1)OCC1CO1` (racemic), for which the inhibition in [1] was less than 10%.

What is called Ki is a measure of affinity in units of concentration, obtained from inhibition or displacement. On to `O=C(Cc1ccc(Cc2ccccc2)cc1)OC[C@H]1CO1`, for which the inhibition entry in assay [7], in assay [9], in [16], in assay [17], in [19] and in assay [20] was “inactive” in each case. The IC50 in [5] was found to be 2.4 µM. In addition, the Ki in assay [18] amounted to 40 µM.

In the case of `O=C(Cc1ccc(Cc2ccccc2)cc1)OCC1CO1` (racemic), the IC50 in assay [5] turned out to be 16 µM.

In the case of `O=C(CCCCCCc1ccc(-c2ccccc2)cc1)OCC1CO1` (racemic), the IC50 in [5] was greater than 10 µM. Besides, in assay [1], the inhibition was determined as 11%.
